The list is not random: actives were taken first. Their share in the collection is about 4.8%.
NF-kB neuron act: raises NF-kB expression in human neuronal cells. NF-kB reporter expression; hits give high values. fold change at 12.5 µM. 190,000 tested, 1.6% active. AID 1239; in the data active = fold change above about 3.3
FLuc inhib CS: inhibits firefly luciferase, flagging false hits in luciferase inhibition screens; ATPLite firefly luciferase biochemical luminescence, 10 min; P08659; 200,000 tested, 1.5% active; inhibition, % at 10 µM;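 active = inhibition above about 50% when tested at 10 µM, limit read from the data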
Target sequence (P08659 whole entry, looked up): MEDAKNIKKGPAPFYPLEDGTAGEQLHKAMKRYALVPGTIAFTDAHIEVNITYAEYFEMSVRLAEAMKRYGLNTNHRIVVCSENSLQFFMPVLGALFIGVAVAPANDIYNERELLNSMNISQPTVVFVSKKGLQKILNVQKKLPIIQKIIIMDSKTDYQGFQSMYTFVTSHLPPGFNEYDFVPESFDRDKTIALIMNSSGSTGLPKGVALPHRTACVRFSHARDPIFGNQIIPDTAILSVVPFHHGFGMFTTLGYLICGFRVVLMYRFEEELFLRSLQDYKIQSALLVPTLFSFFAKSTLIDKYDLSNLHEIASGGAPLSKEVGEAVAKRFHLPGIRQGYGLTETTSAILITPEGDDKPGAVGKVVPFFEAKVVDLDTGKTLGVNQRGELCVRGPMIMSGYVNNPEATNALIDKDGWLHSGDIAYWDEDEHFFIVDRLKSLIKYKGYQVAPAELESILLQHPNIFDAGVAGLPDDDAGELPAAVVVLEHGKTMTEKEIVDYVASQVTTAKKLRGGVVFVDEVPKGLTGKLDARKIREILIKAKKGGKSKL
APP transl inh: APP translation inhibition; inhibition, % at 2 µM; 190,000 tested, 0.82% active; SH-SY5Y APP 5'UTR-luciferase reporter, luminescence;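 active = inhibition above a set limit, derived from the sample mean plus 3 SD, cut at about 45% in these data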
STAT1 activator: activators of IFN-gamma induced STAT1 signaling; NIH 3T3 STAT1-luciferase reporter, luminescence; 100% = IFN-gamma alone, no compound; activation (% of control), % at 5.5 µM; 200,000 tested, 2.6% active; AID 932;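 active = activation above the screen-wide mean activation plus 3 SD, cut at about 130% in these data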;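 also: raw ratio to IFN-gamma control signal so 100% means no change and 0% no light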
APP 5'UTR act: activates APP 5'UTR luciferase reporter; SH-SY5Y APP 5'UTR luciferase reporter, luminescence; zero percent = DMSO vehicle wells; activation, % at 2 µM; 190,000 tested, 1% active;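 active = activation above a set limit, based on mean plus 3 SD of controls, cut at about 140% in these data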
FLuc act counter: firefly luciferase counter-screen for stimulation assays; P08659; ATPlite luciferase biochemical, luminescence, 10 min; 0 = ATP-free wells, 1 = DMSO control; activation factor at 10 µM; 200,000 tested, under 10 active;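 active = luciferase activation factor, scaled between plate controls, of at least 2 with compound at 10 µM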
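Material: Luciferase/luciferin reagent mix; Doses: test compounds dosed from 2 mM stocks in 100% DMSO; Schedule: 10 min incubation after luciferase reagent addition, room temperature; Measured by: luminescence from luciferase reaction; Read-out: luminescence gain marking luciferase activators.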
STAT1 act conf: confirmation of STAT1 signaling activators; shares compounds with STAT1 activator; NIH 3T3 STAT1-luciferase reporter, IFN-gamma potentiation, luminescence; 100% = IFN-gamma EC80 alone, no compound; activation (% of control), % at 5.7 µM; 1,200 tested, 97% active; AID 1262;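 active = activation above a set limit carried over from the earlier primary STAT1 screen, cut at about 140% in these data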;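 also: simple ratio to median IFN-gamma plus DMSO wells so 0% means no light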
NFkB act STAT1ct: activates NF-kappaB, counter-screen to STAT1 activators; shares compounds with STAT1 activator; HEK293T NF-kB luciferase reporter, TNF-alpha stimulated, luminescence; 100% = TNF-alpha with vehicle only; activation (% of control), % at 5.7 µM; 1,200 tested, 43% active; AID 1306;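 active = activation above the mean of solvent-only control wells plus 3 SD, set per campaign, cut at about 130% in these data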;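 also: TNF-alpha given at a submaximal dose yielding about 80% of full reporter signal; values are well signal over median control so 100% means no change and 0% no light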
STAT3 act STAT1c: human STAT3 activation in STAT1 activator counter-screen; shares compounds with STAT1 activator; U3A cells STAT3-luciferase reporter, IL-6, luminescence; cells lack STAT1; 100 = IL-6 alone, no compound effect; activation (% of control), % at 5.7 µM; 1,200 tested, 46% active; AID 1316;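 active = activation above the solvent-only control well mean plus 3 SD, set per plate batch, cut at about 110% in these data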;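 also: 0% = no luminescence and 100% = median IL-6 plus DMSO wells; higher means more STAT3 reporter activation so hits are non-selective activators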
Starred values were filed as active, the others as inactive; / = no result shown.

SMILES	NF-kB neuron act	FLuc inhib CS	APP transl inh	STAT1 activator	APP 5'UTR act	FLuc act counter	STAT1 act conf	NFkB act STAT1ct	STAT3 act STAT1c
CN(c1ccccc1C(=O)Nc1ccc2c(c1)OCO2)S(C)(=O)=O	1.1	-5	1	101	-1	1	/	/	/
CCC(=O)NC(c1ccc(C)cc1)c1cc([N+](=O)[O-])c2cccnc2c1O (stereo not given)	1.2	-4	26	90	-26	1	/	/	/
CCOC(=O)C(=O)Nc1ccc([N+](=O)[O-])cc1OC	1.3	-5	-2	99	2	1	/	/	/
O=C1CN(S(=O)(=O)c2cc(Cl)ccc2Cl)CCN1	1.4	-2	13	93	-13	1	/	/	/
O=C(O)c1ccc(N/N=C/c2ccc(F)c(F)c2)cc1	5.3*	9	-159	162*	159*	0.9	211*	101	129*
CCCc1cc2c(=O)c(-c3nc4ccccc4s3)c(COCC(=O)O)oc2cc1O	1.4	7	-49	97	49	0.9	/	/	/
Nc1nc2ccc(O)cc2s1	1.8	0	-8	96	8	1	/	/	/
Cc1nnc(SCC(=O)Nc2ccc(-c3nc4ccccc4s3)cc2)s1	5.6*	80*	-158	156*	158*	0.2	243*	109	86
O=C(Nc1nnc(C23CC4CC(CC(C4)C2)C3)s1)c1ccco1	0.94	28	-87	152*	87	0.7	190*	131	120*
Oc1[nH]c2ccccc2c1C=Nc1ccc2c(c1)OCO2	4.9*	36	-141	192*	141*	0.6	263*	144*	103
COc1cccc(/C=N/n2cnc3ccccc32)c1OC	4.1*	6	-152	162*	152*	0.9	205*	131	107
C=C(C)CNC(=O)CCc1nnc(C2(c3ccc(Cl)cc3)CCC2)o1	2.3	3	-22	115	22	1	/	/	/
COc1ccc2cc3cc(C(=O)NCc4ccco4)oc3nc2c1	1.4	-6	6	109	-6	1.1	/	/	/
COc1ccc(OC)c(C(=O)c2coc3ccc(OC(C)=O)cc23)c1	1.4	-6	-14	101	14	1.1	/	/	/
O=C(Nc1nn[nH]n1)c1cccc(Oc2ccccc2)c1	1.1	-5	11	105	-11	1.1	/	/	/
CCOc1ccc(C(=O)NCc2ccccn2)cc1	1.5	-1	-1	106	1	1	/	/	/
CCNC(=S)N1CCc2cc(OC)c(OC)cc2C1COc1ccccc1OC (stereo not given)	1.1	-2	1	96	-1	1	/	/	/
O=C(Nc1nc2ccccc2[nH]1)c1cccc([N+](=O)[O-])c1	/	22	-113	156*	113	0.8	169*	125	120*
Nc1cc(C(=O)O)ccc1Sc1ccccc1C(=O)O	1.4	0	-6	94	6	1	/	/	/
COc1ccc(-c2nc3ccccc3s2)cc1NC(C)=O	2.4	19	-154	173*	154*	0.8	195*	130	119*
Oc1ccc(-c2csc(Nc3ncccn3)n2)c(O)c1	8.1*	26	-155	176*	154*	0.7	216*	144*	109
CCOC(=O)c1sc(NC(=O)Nc2ccccc2)cc1C	9.5*	84*	-173	189*	173*	0.2	222*	123	107
COc1ccc(OC)c(C2=NOC(C(=O)NCc3ccco3)C2)c1 (stereo not given)	0.82	0	0	94	0	1	/	/	/

Source: PubChem BioAssay (several laboratories)
